Shn3 3UTR inh = reduction of Shn3 3'UTR firefly luciferase signal, primary screen, Schnurri-3 inhibitor project, cell-based, Clone20 osteoblasts, set 2 | Clone20 osteoblast Shn3 3'UTR firefly luciferase, 24 h | inhibition, % at 12.5 µM | 0.52% of 360,000 active | AID 588674, 2011;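 active means mean inhibition of at least 75% with every replicate also reaching 75%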;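 further: 0% = median of neutral control wells and 100% = pilot-screen positive control compound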
FN deposit inh = inhibitors of fibronectin matrix deposition, primary screen, AH1F cells, Alexa488-fibronectin fluorescence, plate reader; AH1F fibroblasts, overnight; inhibition, % at 12.6 µM; 0.086% of 350,000 active; AID 743247, 2014;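 active means mean inhibition across replicates of 30% or more, regardless of how many single replicates reach that level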;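 further: positive control wells lacked labelled fibronectin entirely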
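Schedule: 1 h cell adhesion before compound, then overnight fibronectin incubation; test system: AH1F fibroblast monolayer depositing Alexa488-labelled fibronectin into matrix; quantity: 10000 AH1F cells per well; probe or stimulus: fluorescent fibronectin at 24 nM final; signal: fluorescence, ex 485 nm, em 525 nm; evaluation: percent inhibition as loss of matrix-bound fibronectin fluorescence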
EWS-Fli inh = EWS/Fli-driven NR0B1 reporter inhibitors, primary screen, A673 cells, NR0B1 luciferase, luminescence, MLPCN library. viability-normalised. inhibition, % at 12.6 µM. 0.67% of 350,000 active;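 active means mean inhibition of at least 50% after viability correction, with every replicate also passing that limit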;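 further: firefly luciferase signal divided by Alamar Blue viability fluorescence both relative to DMSO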
aSyn UTR inh = MLPCN primary screen, SNCA 5' untranslated region; 0.82% of 300,000 active; alpha-synuclein 5'UTR reporter, inhibitor activity; inhibition, % (tested at 7.5 µM); in the data active means inhibition above about 60%;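 further: H4 neuroglioblastoma cells stably carrying SNCA 5'UTR luciferase fusion; 0% = DMSO wells and 100% = positive control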
LMP1 NFkB inh = EBV LMP1-driven NF-kappaB luciferase reporter inhibitors, primary screen, cell-based, luminescence, single point; LMP1-induced NF-kappaB luciferase reporter cells; inhibition, % at 12.5 µM; 0.69% of 350,000 active; AID 504558, 2011; in the data active means inhibition above about 41%;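 further: 0% = neutral control wells and 100% = reference inhibitor control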
PAX8 reporter = inhibitors of PAX8-driven TPO luciferase reporter, primary screen, RMG-I cells, single concentration; AID 652154, 2013; SteadyGlo, 24 h; inhibition, % at 12.6 µM; 1.2% of 360,000 active;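 active means mean replicate inhibition at least 60% with every replicate also reaching 60%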;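 further: luciferase light reporting Pax8 driven TPO promoter activity; plate controls were median of neutral control wells for no effect and mitoxantrone controls for full effect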
Starred values were filed as active, the others as inactive. Hits are enriched below; roughly 2.1% of the tested compounds scored in any of these assays.

Results for O=C(Cc1ccccn1)NCC[C@@H]1CC[C@H](NC(=O)Nc2ccc(C(F)(F)F)cc2)[C@@H](CO)O1 ?
FN deposit inh: -4.8; EWS-Fli inh: -10.8; PAX8 reporter: 84.5*

Results for COc1ccc(/C=C/c2c(-c3ccc(OC)cc3)oc3ccc(-c4ccc(OC)cc4)cc23)cc1 ?
Shn3 3UTR inh: -18.5; FN deposit inh: -0.6; EWS-Fli inh: -5.7; aSyn UTR inh: 12.4; LMP1 NFkB inh: 1.5; PAX8 reporter: -16.5

How did C[C@@H]1CN([C@@H](C)CO)C(=O)CCCn2cc(nn2)CO[C@@H]1CN(C)Cc1ccc(Cl)c(Cl)c1 do in these assays?
FN deposit inh: -1.9; EWS-Fli inh: 6.3; PAX8 reporter: 21.1

What do the screens show for `CCn1c2ccccc2c2cc(Nc3cc(C)nc4ncnn34)ccc21`?
Shn3 3UTR inh: 14.3; FN deposit inh: -17.1; EWS-Fli inh: 64.2*; aSyn UTR inh: 81.7*; LMP1 NFkB inh: -0.5; PAX8 reporter: 96.3*

How did FC(F)(F)c1nc(-c2cccs2)ncc1-c1nnnn1-c1ccc(Cl)cc1 do in these assays?
Shn3 3UTR inh: 85.9*; aSyn UTR inh: 8.8; LMP1 NFkB inh: 24.6

What do the screens show for `C[C@H]1CN([C@@H](C)CO)S(=O)(=O)c2ccc(-c3cccnc3)cc2O[C@H]1CN(C)Cc1cncnc1`?
FN deposit inh: -12.1; EWS-Fli inh: -13.9

How did O=C(NCCCN1CCOCC1)c1ccc(/C=C2\Oc3ccccc3N(Cc3ccccc3F)C2=O)cc1 do in these assays?
Shn3 3UTR inh: -18.0; FN deposit inh: 10.2; aSyn UTR inh: -40.2; LMP1 NFkB inh: -0.4; PAX8 reporter: 17.0

How did Cn1nnnc1Sc1ncnc2scc(-c3ccccc3Br)c12 do in these assays?
Shn3 3UTR inh: -4.0; FN deposit inh: 25.0; EWS-Fli inh: 2.8; LMP1 NFkB inh: 10.4; PAX8 reporter: 82.9*

Results for C[C@@H]1CN([C@@H](C)CO)C(=O)c2c(c3ccccc3n2C)-c2ccccc2CO[C@@H]1CN(C)C(=O)CCN(C)C ?
FN deposit inh: 4.9; EWS-Fli inh: -9.9; PAX8 reporter: -11.5

How did N#C[C@H]1[C@H](c2ccc(C#CC3CCCC3)cc2)[C@@H](CO)N1C(=O)c1cccc(F)c1 do in these assays?
FN deposit inh: -12.3; EWS-Fli inh: 8.6

How did CCS(=O)(=O)NCC[C@@H]1CC[C@@H](NC(=O)C2CC2)[C@@H](CO)O1 do in these assays?
EWS-Fli inh: 0.9; PAX8 reporter: -25.9

How did Cn1nnnc1Sc1ncnc2scc(-c3ccccc3)c12 do in these assays?
Shn3 3UTR inh: 7.7; FN deposit inh: 12.5; aSyn UTR inh: -59.1; LMP1 NFkB inh: 33.8; PAX8 reporter: 91.3*

How did O=C1c2ccccc2OC2(C=Cc3ccccc3O2)N1Cc1ccccc1 (stereo unspecified) do in these assays?
Shn3 3UTR inh: 12.8; aSyn UTR inh: -46.4; LMP1 NFkB inh: -6.1

How did COc1ccc(NC(=O)CCS(=O)(=O)c2ccccc2Cl)cc1S(=O)(=O)Nc1ccc(Cl)cc1 do in these assays?
Shn3 3UTR inh: 6.5; FN deposit inh: 8.5; EWS-Fli inh: 57.4*; aSyn UTR inh: -19.6; LMP1 NFkB inh: -1.6; PAX8 reporter: 30.8

How did COc1ccc2c3c([nH]c2c1)[C@H](CO)N(Cc1ccccc1)CC31CN(C(=O)Nc2cccc(F)c2)C1 do in these assays?
FN deposit inh: 1.0; EWS-Fli inh: -13.7

Results for C[C@@H]1CCCCO[C@H](CN(C)CC2CCCCC2)[C@H](C)CN([C@@H](C)CO)C(=O)c2cc(NC(=O)Cc3ccccc3)ccc2O1 ?
EWS-Fli inh: 72.7*; PAX8 reporter: -1.1
